The nature of data set [1]: Toxicity in iv dosed mouse. In kind it is organism-based. Conditions: in vivo. The method, boiled down: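 Female mice (14–16 g, post-weaning) kept 14 days on an iodine-poor diet. They were then given 10 μg L-thyroxine sc and 6–8 μCi 125I ip, followed by L-thyroxine 1 mg/l in drinking water for 3 days. On day 4, cyclic nucleotides were injected into the tail vein as sodium salts in aqueous solution, pH 7.4, at 6–60 mg/kg. Deaths were recorded per dose group of about six animals.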

For data set [2], the system named is Mus musculus. The experiment in a line: Induction of radioiodine secretion from 14 days iodine-poor diet fed mouse thyroid assessed as blood [125I] level at 15 mg/kg, iv after 2 hrs pretreated with 10 ug L-thyroxine and [125-I] relative to control by McKenzie Bioassay. In kind it is functional, Thyroid gland. The method, boiled down: (§1)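 Weanling female mice (14–16 g) fed an iodine-poor diet for 14 days, then given 10 μg L-thyroxine sc and 6–8 μCi 125I ip, with L-thyroxine (1 mg/l) in drinking water for 3 days. On day 4, cyclic nucleotides were given into the tail vein as sodium salts in aqueous solution, pH 7.4. Orbital-sinus blood was sampled at 0 and 2 h and γ-counted. Result is cpm(2 h)/cpm(0 h) × 100; mean of about six animals per dose.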

Data set [3] relates to Mus musculus. The experiment in a line: Induction of serum thyroxine level in Swiss mouse measured per 100 ml at 1 mg, iv after 1 hr by radioimmunoassay (reference value: 4.20 +/- 0.25 to 6.06 +/- 0.36 ug). In kind it is functional.
The test system of data set [4] is Mus musculus. Kind of data set: Induction of radioiodine secretion from 14 days iodine-poor diet fed mouse thyroid assessed as blood [125I] level at 30 mg/kg, iv after 2 hrs pretreated with 10 ug L-thyroxine and [125-I] relative to control by McKenzie Bioassay. It counts as functional, Thyroid gland. In outline:
as §1

Data set [5] has as its system Mus musculus. The experiment in a line: Induction of radioiodine secretion from 14 days iodine-poor diet fed mouse thyroid assessed as blood [125I] level at 60 mg/kg, iv after 2 hrs pretreated with 10 ug L-thyroxine and [125-I] relative to control by McKenzie Bioassay. It counts as functional, Thyroid gland.
Data set [6] deals with Mus musculus. Kind of data set: Induction of radioiodine secretion from 14 days iodine-poor diet fed mouse thyroid assessed as blood [125I] level at 6 mg/kg, iv after 2 hrs pretreated with 10 ug L-thyroxine and [125-I] relative to control by McKenzie Bioassay. In kind it is functional, Thyroid gland. The method, boiled down: as §1
Data set [7] relates to Mus musculus. The experiment in a line: Induction of radioiodine secretion from 14 days iodine-poor diet fed mouse thyroid assessed as blood [125I] level at 45 mg/kg, iv after 2 hrs pretreated with 10 ug L-thyroxine and [125-I] relative to control by McKenzie Bioassay. It counts as functional, Thyroid gland. In outline: as §1
The subject of data set [8] is Mus musculus. Kind of data set: Induction of serum thyroxine level in Swiss mouse measured per 100 ml at 1 mg, iv after 2 hrs by radioimmunoassay (reference value: 4.20 +/- 0.25 to 6.06 +/- 0.36 ug). It counts as functional.
Data set [9] can be described thus: Stability of the compound assessed as hydrolysis in presence of phosphodiesterase. It counts as ADME.

Each structure is given as a SMILES string. A value given as a limit tells only on which side of the number the result lay.

The source of these data is ChEMBL document CHEMBL3272186, “Synthesis of new cyclic nucleotides and their differential stimulatory effects on thyroid function in mice” (J Med Chem, 1976).

In general, LD50 refers to the dose expected to kill half of the subjects tested. The low end stands for greater toxicity, the high end for lower toxicity.

Turning to `CCCC(=O)Nc1ncnc2c1nc(S)n2[C@@H]1O[C@@H]2COP(=O)([O-])O[C@H]2[C@H]1OC(=O)CCC.[Na+]`, the LD50 in [1] was greater than 200 mg/kg. The Activity with Mus musculus [2] is listed as 154%; in the data set with Mus musculus [4] it was 177%; with Mus musculus [5], 238%. Besides, in the data set with Mus musculus [3], the serum T4 stood at 4.3 µg/dL.
For `Nc1ncnc2c1nc(SCc1ccccc1)n2[C@@H]1O[C@@H]2COP(=O)([O-])O[C@H]2[C@H]1O.[Na+]`, the Activity in the data set with Mus musculus [2] amounted to 183%; in the data set on Mus musculus [6] it was 135%; in the data set with Mus musculus [4] it was 195%.
As to `CCCC(=O)Nc1ncnc2c1nc(SC)n2[C@@H]1O[C@@H]2COP(=O)([O-])O[C@H]2[C@H]1OC(=O)CCC.[Na+]`, in [1], the LD50 is greater than 200 mg/kg. Besides, the Activity in the data set with Mus musculus [2] was determined as 150%; with Mus musculus [4], 125%; in the data set with Mus musculus [5], 174%.
The matching figures for `CCCC(=O)Nc1ncnc2c1nc(SCc1ccccc1)n2[C@@H]1O[C@@H]2COP(=O)([O-])O[C@H]2[C@H]1O.[Na+]`: greater than 200 mg/kg, 146%, 122% and 197%.
Turning to `Nc1ncnc2c1nc(Br)n2[C@@H]1O[C@@H]2COP(=O)([O-])O[C@H]2[C@H]1O.[Na+]`, the Activity is given as 284% in the data set with Mus musculus [2], 248% in the data set on Mus musculus [6], 331% in the data set with Mus musculus [4] and 488% in the data set on Mus musculus [5].
`CCCC(=O)Nc1ncnc2c1nc(S)n2[C@@H]1O[C@@H]2COP(=O)([O-])O[C@H]2[C@H]1O.[Na+]` showed an LD50 in data set [1] greater than 200 mg/kg. Moreover, the Activity is reported as 139% in the data set on Mus musculus [2], 342% with Mus musculus [4] and 630% in the data set with Mus musculus [5].
With `Nc1ncnc2c1nc(O)n2[C@@H]1O[C@@H]2COP(=O)([O-])O[C@H]2[C@H]1O.[Na+]`, the Activity with Mus musculus [2] worked out at 114%.
Regarding `Nc1ncnc2c1nc(N)n2[C@@H]1O[C@@H]2COP(=O)([O-])O[C@H]2[C@H]1O.[Na+]`, the Activity in the data set with Mus musculus [2] is 663%; in the data set with Mus musculus [7], 818%; with Mus musculus [6], 226%; with Mus musculus [4], 607%. In addition, in the data set with Mus musculus [3], the serum T4 was found to be 6.84 µg/dL.
`CCCC(=O)O[C@@H]1[C@@H]2OP(=O)([O-])OC[C@H]2O[C@H]1n1c(SC)nc2c(N)ncnc21.[Na+]` yielded an LD50 in data set [1] greater than 200 mg/kg. The Activity with Mus musculus [7] came to 110%; in the data set on Mus musculus [4], 156%.
As for `CSc1nc2c(N)ncnc2n1[C@@H]1O[C@H](COP(=O)(O)O)[C@@H](O)[C@H]1O`, the serum T4 stood at 4.44 µg/dL in the data set with Mus musculus [3] and 4.78 µg/dL in the data set on Mus musculus [8]. Also, in the data set on Mus musculus [4], the Activity is listed as 112%.
As to `CCCC(=O)Nc1ncnc2c1nc(SC)n2[C@@H]1O[C@@H]2COP(=O)([O-])O[C@H]2[C@H]1O.[Na+]`, the LD50 in [1] is greater than 200 mg/kg. Also, the Activity was found to be 121% in the data set with Mus musculus [2], 204% in the data set with Mus musculus [4] and 533% in the data set on Mus musculus [5].
As to `CCCC(=O)Nc1ncnc2c1nc(SCc1ccccc1)n2[C@@H]1O[C@@H]2COP(=O)([O-])O[C@H]2[C@H]1OC(=O)CCC.[Na+]`, the Activity with Mus musculus [2] came to 170%; in the data set on Mus musculus [6], 116%; in the data set on Mus musculus [4], 141%; in the data set on Mus musculus [5] it was 123%.
In data set [1], `CCCC(=O)O[C@@H]1[C@@H]2OP(=O)([O-])OC[C@H]2O[C@H]1n1c(S)nc2c(N)ncnc21.[Na+]` registered an LD50 greater than 200 mg/kg. The Activity in the data set with Mus musculus [2] was 155%; in the data set with Mus musculus [4] it was 153%; in the data set on Mus musculus [5], 190%.
As to `CSc1nc2c(N)ncnc2n1[C@@H]1O[C@@H]2COP(=O)([O-])O[C@H]2[C@H]1O.[Na+]`, the results for the Activity in the data set on Mus musculus [2], with Mus musculus [6] and in the data set with Mus musculus [4] were 645%, 492% and 804%, respectively. The serum T4 stood at 6.32 µg/dL in the data set on Mus musculus [3] and 6.47 µg/dL in the data set with Mus musculus [8].
Compound `CCCC(=O)Nc1ncnc2c1nc(O)n2[C@@H]1O[C@@H]2COP(=O)([O-])O[C@H]2[C@H]1OC(=O)CCC.[Na+]` had an LD50 in data set [1] greater than 200 mg/kg. Besides, the Activity came to 184% with Mus musculus [2], 500% in the data set on Mus musculus [4] and 582% in the data set on Mus musculus [5]. The same compound returned a serum T4 with Mus musculus [3] of 5.58 µg/dL.
With `[N-]=[N+]=Nc1nc2c(N)ncnc2n1[C@@H]1O[C@@H]2COP(=O)([O-])O[C@H]2[C@H]1O.[Na+]`, the Activity in the data set with Mus musculus [2] is recorded as 594%; in the data set on Mus musculus [6] it was 227%; in the data set with Mus musculus [4], 633%. In the data set with Mus musculus [3], this compound had a serum T4 of 6.19 µg/dL.
In turn, `CCCC(=O)Nc1ncnc2c1nc(N)n2[C@@H]1O[C@@H]2COP(=O)([O-])O[C@H]2[C@H]1OC(=O)CCC.[Na+]` came in with an LD50 in data set [1] greater than 200 mg/kg. Further, the Activity with Mus musculus [4] is recorded as 146%; in the data set on Mus musculus [5], 164%.
In [1], `CCCC(=O)Nc1ncnc2c1ncn2[C@@H]1O[C@@H]2COP(=O)([O-])O[C@H]2[C@H]1OC(=O)CCC.[Na+]` returned an LD50 greater than 200 mg/kg. Also, the Stability entry in data set [9] is listed as “Stable”. This compound also had a serum T4 in the data set with Mus musculus [3] of 5.15 µg/dL. In addition, the Activity in the data set on Mus musculus [4] was 136%; in the data set with Mus musculus [5], 245%.
Consider `[Cl-].[Na+]` [SODIUM CHLORIDE], for which the serum T4 with Mus musculus [3] was 6 µg/dL; in the data set with Mus musculus [8], 5.83 µg/dL.
For the compound `Nc1ncnc2c1nc(S)n2[C@@H]1O[C@@H]2COP(=O)([O-])O[C@H]2[C@H]1O.[Na+]`, in the data set with Mus musculus [6], the Activity was determined as 136%.
